PMI act hi M6P – PMI (human) activation, high substrate; P34949; coupled PMI enzyme assay, resazurin fluorescence, 20 min; stronger effect = higher value; 1 = untreated enzyme, 0 = substrate-free blank; activation factor at 20 µM; 190,000 compounds, 0.34% hits; AID 1216;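 active = activation factor of 2 or more at 20 µM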
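Test system: human PMI in coupled enzyme assay; Input: PMI at 15 ng/mL final; Medium: HEPES buffer, pH 7.4; Schedule: 20 min incubation at room temperature; Technique: resorufin fluorescence at Ex 544/Em 590 nm; Compound: 20 µM single dose; Probe or stimulus: Near-saturating mannose-6-phosphate, 1.0 mM.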
Avidin bead fluor – avidin bead compound fluorescence profile; Avidin beads, compound fluorescence 488/530 nm, flow cytometry; stronger effect = higher value; fluorescence (KMESF) at 10 µM; 220,000 compounds, 0.38% hits; AID 1775; in the data active = fluorescence above about 47
Diaphorase act – counter-screen for diaphorase-based assays: diaphorase activators and chemical reducers; activation factor at 20 µM; 190,000 compounds, 0.005% hits; Diaphorase/resazurin coupled assay, resorufin fluorescence, 16 min; stronger effect = higher value; 1 = vehicle wells, 0 = NADH-free wells; AID 1229;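 active = diaphorase activity raised at least twofold by the compound at 20 µM; inactive = activation factor below 2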
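test system = bacterial diaphorase enzyme (C. kluyveri) | quantity = enzyme 0.07 U/mL final | reagent = NADH substrate 0.114 mM plus resazurin dye 0.1 mM, final | incubation = 16 min enzyme reaction, ambient temperature | buffer or medium = HEPES pH 7.4 buffer with MgCl2 and Tween 20 | signal = fluorescence of resorufin, 544 nm excitation, 590 nm emission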
NCF1 inh – p47phox (human) inhibition | P14598 | AID 1274 | p47phox/p22phox peptide binding, fluorescence polarization, 2 h | inhibition, % at 24.7 µM | 220,000 compounds, 0.53% hits;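 active = inhibition above about 30%, limit read from the data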;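 note: 0% = p47phox with labelled peptide and 100% = labelled peptide alone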
Target sequence (P14598 whole entry, looked up): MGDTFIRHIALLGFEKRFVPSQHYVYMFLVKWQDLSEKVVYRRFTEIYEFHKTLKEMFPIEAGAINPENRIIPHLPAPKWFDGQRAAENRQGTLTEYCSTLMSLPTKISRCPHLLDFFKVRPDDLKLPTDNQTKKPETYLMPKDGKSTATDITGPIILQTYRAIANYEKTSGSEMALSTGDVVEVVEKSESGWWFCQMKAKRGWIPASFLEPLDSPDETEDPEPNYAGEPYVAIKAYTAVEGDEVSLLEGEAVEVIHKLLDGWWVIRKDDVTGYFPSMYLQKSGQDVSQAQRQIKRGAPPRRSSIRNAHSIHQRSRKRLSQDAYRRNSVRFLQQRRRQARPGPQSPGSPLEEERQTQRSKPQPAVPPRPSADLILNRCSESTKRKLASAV
GSH bead fluor – GSH bead compound fluorescence profile; fluorescence (KMESF) at 10 µM; GSH beads flow cytometry, compound fluorescence 488/530 nm; stronger effect = higher value; 190,000 compounds, 0.25% hits; AID 1776; in the data active = fluorescence above about 89;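 note: glutathione beads carrying GST-tagged Bcl family fusion proteins plus one bare bead set; values are compound well signal with DMSO vehicle wells as background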
PMI activator – activators of human phosphomannose isomerase; 190,000 compounds, 0.005% hits; activation factor at 20 µM; P34949; purified human PMI, coupled resazurin fluorescence, 20 min; stronger effect = higher value; 1 = vehicle control, 0 substrate-free wells;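 active = activation factor of 2 or more at 20 µM, relative to plate controls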
Numbers without * were called inactive; x = not tested or not shown. An excerpt weighted towards active compounds, which were near 1.4% of everything screened.

SMILES	PMI act hi M6P	Avidin bead fluor	Diaphorase act	NCF1 inh	GSH bead fluor	PMI activator
CCOP(=O)(OCC)C(NC(=O)c1cccs1)C(F)(F)F (centres undefined)	1	21	1.1	5	9	1
O=S(=O)(Nc1ccc2c(c1)nc1n2CCN(Cc2ccccc2)C1)c1ccc(F)cc1	2.1*	13	0.8	-6	37	1.6
O=C(O)c1cccc(N/N=C/c2cc(Br)cc(Br)c2O)c1	1.8	3	0.8	-48	6	1.5
Cc1ccc(-c2ccc(OCC(=O)N3CCOCC3)cc2)cc1	0.9	16	0.9	-13	31	0.9
COc1ccc(-c2nn(-c3ccccc3)cc2CO)cc1	0.9	26	1	-12	22	0.9
Cc1ccc(NC(=O)CC(=O)NCCN2CCOCC2)cc1	0.9	22	0.9	-6	15	0.9
CC(C)c1ccc(NC(=O)c2cnn(-c3ccccc3)c2NC(=O)c2ccco2)cc1	1	9	0.9	-20	27	0.9
O=C1CCCc2ccccc2N1Cc1ccc(Cl)cc1Cl	0.9	68*	0.9	-5	20	0.9
CS(=O)(=O)c1ccc2nc(NC(=O)c3cccs3)sc2c1	0.9	56*	0.8	-8	16	0.8
COc1ccc(S(=O)(=O)N(CCc2ccccc2)CC(=O)O)cc1OC	1	37	0.9	-3	23	1
CSCC[C@H](NC(=O)OC(C)(C)C)c1nnc(SCC=C(C)C)o1	1	8	0.8	-2	267*	1
COc1nccc(Nc2ccccc2)c1C#N	1.1	9	0.9	44*	69	1.1
Cc1cc(=O)oc2cc(OCC(=O)N3CCOCC3)ccc12	1.6	2	0.9	6	122*	1.4
COc1ccccc1-c1c(C(F)(F)F)oc2cc(OCC(=O)Nc3ccccc3C(F)(F)F)ccc2c1=O	1	10	0.9	-4	12	0.9
Cc1noc(C)c1C(=O)NC1CCCc2ccccc21 (centres undefined)	0.9	7	0.9	-3	35	0.9
CCC(=O)NNc1nc2c(Cl)cccc2s1	0.9	9	0.9	1	8	0.9
CC(NS(C)(=O)=O)C(c1cccs1)N1CCN(Cc2ccccc2)CC1 (centres undefined)	0.9	7	0.9	169*	27	0.8
O=C(COC(=O)CNC(=O)c1ccc(Cl)cc1)Nc1ncc(C(F)(F)F)cc1Cl	0.9	12	0.9	-6	21	0.8
O=C(Nc1c(C(=O)Nc2cccc3ccccc23)cnn1-c1ccccc1)c1ccco1	1.1	7	1	-54	99*	1.2
NC(=S)n1[nH]c(-c2ccc([N+](=O)[O-])cc2)c(N=Nc2ccccc2[N+](=O)[O-])c1=O	1.1	9	0.7	30*	453*	1.2
O=C(Nc1cccc(-c2nc3ncccc3o2)c1)c1sc2cc(Cl)ccc2c1Cl	1	10	1.2	-4	28	1
COc1ccc(-c2csc3nc(-c4ccc(C)cc4)oc(=O)c23)cc1OC	1	16	0.9	43*	8	0.9
O=C(O)c1ccccc1NN=C1CCCCC1	2.5*	12	0.8	11	18	1.7
CN(C)/C=N/c1c(C#N)cnn1-c1ccc(C(F)(F)F)cn1	1	9	0.9	155*	23	0.9
COc1ccc(CC(=O)NNC(=O)c2nn(Cc3ccccc3)c(=O)c3ccccc23)cc1OC	x	27	x	142*	x	x
SMILES	PMI act hi M6P	Avidin bead fluor	Diaphorase act	NCF1 inh	GSH bead fluor	PMI activator
COCCSc1ccccc1C(=O)NCCc1ccccc1	1.1	7	1	-2	12	1
CC(=O)N=c1sc2ccccc2n1C	1	32	0.8	-8	28	1
Cc1cc(C(=O)CNCc2ccco2)c(C)n1-c1ccc(F)cc1	1	8	0.9	2	248*	1.2
CC(C)Cc1nc(N2CCC(C(N)=O)CC2)c2nnn(Cc3ccccc3)c2n1	1.1	12	1.1	-20	37	1.1
O=C(NCCCn1ccnc1)c1cc(S(=O)(=O)N2CCOCC2)c(Cl)cc1Cl	0.9	8	0.9	-11	249*	0.9
CSc1nc2oc3c(c2c2nncn12)CC(C)(C)SC3	2.6*	27	1	-9	43	1.4
O=C(CC1Sc2ncnn2C1=O)Nc1ccccc1 (centres undefined)	0.8	14	0.8	5	34	0.6
Clc1cccc(-c2cc3nc4c(c(N5CCN(c6cnccn6)CC5)n3n2)CCCC4)c1	0.9	3	0.8	-1	104*	0.9
CC(C)Sc1n[nH]c2nc3c(c(=O)n12)C1(CCCC1)Cc1ccccc1-3	1.3	11	0.9	1	16	1.1
O=C1C2CCCN2C(c2ccc(Br)cc2)N1c1ccc(F)cc1 (centres undefined)	1	7	0.8	-13	26	1
Cc1ccc(-c2nc(NC(=O)CSc3cc(C)c4ccccc4n3)ns2)cc1	1.1	6	0.3	52*	70	1
O=c1oc(-c2cccs2)nc2sc3c(c12)CCCC3	1	18	0.9	-13	8	1
CCCCCCNC(=O)N[C@@H](C(=O)NCCC[C@H]1CN2C(=NC[C@@H]2Cc2ccccc2)N1CCc1cccc(OC)c1)C(C)C	x	6	x	66*	x	x
Cc1nn(CC(=O)NN)c(C)c1Br	x	6	x	-8	x	x
Cc1cc(C(=O)NC2CCCc3ccccc32)no1 (centres undefined)	1	47*	1	-12	22	1
CCn1c(C)nc2cc(C(=O)NNC(=O)Nc3ccc(Cl)cc3)ccc21	2.8*	12	0.9	-20	16	1.9
CCn1c(C)cc(/C=C2/NC(=O)N(CC(=O)Nc3cccc(C)c3)C2=O)c1C	0.8	16	0.8	59*	23	0.8
Cn1cnc2c(=O)[nH]cc([N+](=O)[O-])c21	0.6	62*	0.9	-1	8	0.9
O=C(COc1ccc(Cl)cc1Cl)NNC(=S)Nc1ccc(F)cc1	1	32	0.8	-9	27	0.9
Cc1c(C(=O)O)cccc1-c1ccc(/C=N/Nc2ccc(Br)cc2)o1	2.2*	2	0.8	-11	7	1.6
O=C1CC(=C(c2ccccc2)c2ccccc2)C(=O)N1CCCN1CCN(c2cccc(Cl)c2)CC1	0.9	19	0.9	-31	32	0.9

From PubChem BioAssay
